From ChEMBL document CHEMBL1134940, “Highly potent non-peptidic inhibitors of the HCV NS3/NS4A serine protease” (Bioorg Med Chem Lett, 2002)

Tests used:
Assay type in all cases: protein-complex assay, Hepacivirus hominis
[1] = biological target: T1, Hepatitis C virus serine protease, NS3/NS4A (Hepatitis C virus, UniProt A3EZI9+D2K2A8); test: Inhibition of HCV serine protease NS3/NS4A in the presence of EDTA.
Method in brief: (§1)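 No Zn(II) added; EDTA included. Inhibitor at varying concentrations preincubated 30 min at room temperature (21–24 °C). Reaction started with the quenched-fluorescence substrate Ac-DED(Edans)EE-Abu[COO]-ASK(Dabcyl)-CONH₂.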

[2] = biological target: T1, Hepatitis C virus serine protease, NS3/NS4A; test: Inhibition of HCV serine protease NS3/NS4A in the presence of Zn
Method in brief: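 Same setup run with ZnCl₂ added instead of EDTA. NS3 protease construct (first 183 residues; 12 nM active sites) plus the 17-residue NS4A surrogate peptide. Inhibitor at several concentrations preincubated 30 min at 21–24 °C. The Edans/Dabcyl quenched-fluorescence depsipeptide substrate was then added to start the reaction.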

[3] = biological target: T1, Hepatitis C virus serine protease, NS3/NS4A; test: Inhibition of HCV serine protease NS3/NS4A in the presence of EDTA; method in brief: as §1

T1 sequence (D2K2A8 whole entry): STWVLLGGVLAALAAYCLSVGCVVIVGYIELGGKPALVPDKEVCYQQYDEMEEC
T1 sequence (A3EZI9 whole entry): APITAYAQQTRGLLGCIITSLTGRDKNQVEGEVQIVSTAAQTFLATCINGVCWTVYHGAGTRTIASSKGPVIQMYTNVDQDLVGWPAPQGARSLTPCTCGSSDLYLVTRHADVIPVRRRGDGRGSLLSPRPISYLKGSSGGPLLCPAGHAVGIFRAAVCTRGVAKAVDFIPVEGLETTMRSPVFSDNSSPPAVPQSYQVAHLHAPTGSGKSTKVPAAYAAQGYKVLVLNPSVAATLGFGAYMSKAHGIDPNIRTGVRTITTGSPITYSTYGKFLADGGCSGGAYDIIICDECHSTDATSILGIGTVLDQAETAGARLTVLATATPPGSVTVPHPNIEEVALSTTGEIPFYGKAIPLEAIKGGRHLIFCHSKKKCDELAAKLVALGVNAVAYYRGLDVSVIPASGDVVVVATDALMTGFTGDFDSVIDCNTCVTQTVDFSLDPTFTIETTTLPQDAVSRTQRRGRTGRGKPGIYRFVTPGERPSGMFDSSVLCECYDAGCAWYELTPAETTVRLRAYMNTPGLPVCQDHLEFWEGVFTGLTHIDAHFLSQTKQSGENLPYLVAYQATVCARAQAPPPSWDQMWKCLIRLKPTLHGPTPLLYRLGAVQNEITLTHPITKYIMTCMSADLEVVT

| Structure (SMILES) | Ki [1] [µM] | Ki [2] [nM] | Ki [3] [µM] |
| --- | --- | --- | --- |
| CC(C)(C)Cn1c(Cc2nc3ccccc3[nH]2)nc2ccc(C(=O)NC(CP(=O)(O)O)C(=O)O)cc21 (centres undefined) | > 300 | 610 |  |
| Cn1c(C(F)(F)c2nc3c(F)c(F)cc(F)c3[nH]2)nc2ccc(C(=O)NC(CP(=O)(O)O)C(=O)O)cc21 (centres undefined) | 12 | 2900 |  |
| Cn1c(Cc2nc3ccc(C(N)=O)cc3[nH]2)nc2ccc(C(=O)NCC(=O)O)cc21 |  | 68000 | > 300 |
| Cn1c(C(F)(F)c2nc3cc(F)ccc3[nH]2)nc2ccc(C(=O)NC(CP(=O)(O)O)C(=O)O)cc21 (centres undefined) | 55 | 1300 |  |
| COc1ccc2nc(Cc3nc4ccc(C(=O)NC(CP(=O)(O)O)C(=O)O)cc4n3C)[nH]c2c1 (centres undefined) | 187 | 200 |  |
| Cn1c(Cc2nc3ccc(O)cc3[nH]2)nc2ccc(C(=O)NC(CP(=O)(O)O)C(=O)O)cc21 (centres undefined) | 250 | 190 |  |
| Cn1c(Cc2nc3ccc(C(=O)NC(CP(=O)(O)O)C(=O)O)cc3[nH]2)nc2ccc(C(=O)NC(CP(=O)(O)O)C(=O)O)cc21 (centres undefined) | 21 | 100 |  |
| Cn1c(Cc2nc3ccc(C(=O)NC(CP(=O)(O)O)C(=O)O)cc3n2C)nc2ccccc21 (centres undefined) |  | 3800 | 140 |
| Cn1c(Cc2nc3c(F)c(F)ccc3[nH]2)nc2ccc(C(=O)NC(CP(=O)(O)O)C(=O)O)cc21 (centres undefined) | 140 | 270 |  |
| Cn1c(C(F)(F)c2nc3ccccc3[nH]2)nc2ccc(C(=O)NC(CP(=O)(O)O)C(=O)O)cc21 (centres undefined) | 1.1 |  |  |
| CC(c1nc2ccc(C(N)=O)cc2[nH]1)c1nc2cc(C(=O)C(CP(=O)(O)O)C(=O)O)ccc2n1C (centres undefined) |  | > 300000 | > 300 |
| Cn1c(Cc2nc3cc(C(F)(F)F)ccc3[nH]2)nc2ccc(C(=O)NC(CP(=O)(O)O)C(=O)O)cc21 (centres undefined) |  | 410 | 70 |
| Cn1c(Cc2nc3c(F)cc(F)cc3[nH]2)nc2ccc(C(=O)NC(CP(=O)(O)O)C(=O)O)cc21 (centres undefined) |  | 240 | 58 |
| Cn1c(Cc2nc3cc(F)c(F)cc3[nH]2)nc2ccc(C(=O)NC(CP(=O)(O)O)C(=O)O)cc21 (centres undefined) |  | 210 | 25 |
| Cn1c(C(F)(F)c2nc3c(F)cc(F)cc3[nH]2)nc2ccc(C(=O)NC(CP(=O)(O)O)C(=O)O)cc21 (centres undefined) | 25 | 1400 |  |
| Cn1c(C(F)(F)c2nc3ccc(C(=O)NC(CP(=O)(O)O)C(=O)O)cc3[nH]2)nc2ccc(C(=O)NC(CP(=O)(O)O)C(=O)O)cc21 (centres undefined) | 15 | 73 |  |
| Cn1c(Cc2nc3ccc(Cl)cc3[nH]2)nc2ccc(C(=O)NC(CP(=O)(O)O)C(=O)O)cc21 (centres undefined) |  | 380 | 130 |
| O=C(NC(CP(=O)(O)O)C(=O)O)c1ccc2nc(Cc3nc4ccccc4[nH]3)n(CC3CC3)c2c1 (centres undefined) | 140 | 140 |  |
| Cn1c(C(F)(F)c2nc3cc(F)c(F)cc3[nH]2)nc2ccc(C(=O)NC(CP(=O)(O)O)C(=O)O)cc21 (centres undefined) | 15 | 4000 |  |

Other lines, results leading:

| Ki [1] [µM] | Ki [2] [nM] | Ki [3] [µM] | Structure (SMILES) |
| --- | --- | --- | --- |
| 19.6 | 820 |  | Cn1c(C(F)(F)c2nc3ccccc3[nH]2)nc2ccc(C(=O)NC(CP(=O)(O)O)C(=O)NC(CP(=O)(O)O)C(=O)O)cc21 (centres undefined) |
| 74 | 1200 |  | Cn1c(C(F)(F)c2nc3ccc(C(N)=O)cc3[nH]2)nc2ccc(C(=O)NC(CP(=O)(O)O)C(=O)O)cc21 (centres undefined) |
| > 300 | 870 |  | CC(C)CCn1c(Cc2nc3ccccc3[nH]2)nc2ccc(C(=O)NC(CP(=O)(O)O)C(=O)O)cc21 (centres undefined) |
| > 300 | 10000 |  | Cc1cccc2[nH]c(Cc3nc4ccc(C(=O)NC(CP(=O)(O)O)C(=O)O)cc4n3C)nc12 (centres undefined) |
|  | 32000 | 150 | CC(=O)NCc1nc2ccc(C(=O)NC(CP(=O)(O)O)C(=O)O)cc2n1C (centres undefined) |
| 21 | 200 |  | Cn1c(Cc2nc3c(F)c(F)c(F)cc3[nH]2)nc2ccc(C(=O)NC(CP(=O)(O)O)C(=O)O)cc21 (centres undefined) |
| > 300 | 370 |  | CC(C)Cn1c(Cc2nc3ccccc3[nH]2)nc2ccc(C(=O)NC(CP(=O)(O)O)C(=O)O)cc21 (centres undefined) |
| 37 | 470 |  | Cn1c(C(F)c2nc3ccccc3[nH]2)nc2ccc(C(=O)NC(CP(=O)(O)O)C(=O)O)cc21 (centres undefined) |
| > 300 | 450 |  | Cn1c(Cc2nc3ccccc3[nH]2)nc2ccc(C(=O)NC(CP(=O)(O)O)C(=O)O)cc21 (centres undefined) |
| > 300 | 12000 |  | CC(C)n1c(Cc2nc3ccccc3[nH]2)nc2ccc(C(=O)NC(CP(=O)(O)O)C(=O)O)cc21 (centres undefined) |
| 32 | 277 |  | COC(=O)C(CP(=O)(O)O)NC(=O)c1ccc2[nH]c(C(F)(F)c3nc4ccc(C(=O)NC(CP(=O)(O)O)C(=O)OC)cc4n3C)nc2c1 (centres undefined) |
|  | 1200 | 181 | CC(c1nc2ccccc2[nH]1)c1nc2cccc(C(=O)NC(CP(=O)(O)O)C(=O)O)c2n1C (centres undefined) |
| 38 | 2400 |  | Cn1c(C(F)(F)c2nc3ccc(Cl)cc3[nH]2)nc2ccc(C(=O)NC(CP(=O)(O)O)C(=O)O)cc21 (centres undefined) |
|  | 280 | 95 | Cn1c(Cc2nc3cc(F)ccc3[nH]2)nc2ccc(C(=O)NC(CP(=O)(O)O)C(=O)O)cc21 (centres undefined) |
| 98 | 240 |  | Cc1ccc2nc(Cc3nc4ccc(C(=O)NC(CP(=O)(O)O)C(=O)O)cc4n3C)[nH]c2c1 (centres undefined) |
| 170 | 200 |  | Cn1c(Cc2nc3cc(C(N)=O)ccc3[nH]2)nc2ccc(C(=O)NC(CP(=O)(O)O)C(=O)O)cc21 (centres undefined) |
| 72 | 550 |  | Cn1c(C(F)c2nc3c(F)c(F)cc(F)c3[nH]2)nc2ccc(C(=O)NC(CP(=O)(O)O)C(=O)O)cc21 (centres undefined) |
|  | 1360 | 38.1 | COP(=O)(O)CC(NC(=O)c1ccc2nc(Cc3nc4ccc(C(N)=O)cc4[nH]3)n(C)c2c1)C(=O)O (centres undefined) |
| 66 | 21000 |  | Cc1cccc2[nH]c(C(F)(F)c3nc4ccc(C(=O)NC(CP(=O)(O)O)C(=O)O)cc4n3C)nc12 (centres undefined) |
| 22 | 350 |  | Cn1c(Cc2nc3c(F)cc(F)c(F)c3[nH]2)nc2ccc(C(=O)NC(CP(=O)(O)O)C(=O)O)cc21 (centres undefined) |
| 1 | 27 |  | Cn1c(C(F)(F)c2nc3ccc(C(=O)NC(CP(=O)(O)O)C(=O)O)cc3[nH]2)nc2ccc(C(=O)NC(CP(=O)(O)O)C(=O)NC(CP(=O)(O)O)C(=O)O)cc21 (centres undefined) |
| 17 | 280 |  | Cn1c(Cc2nc3c(F)c(F)c(F)c(F)c3[nH]2)nc2ccc(C(=O)NC(CP(=O)(O)O)C(=O)O)cc21 (centres undefined) |
|  | 83000 | 110 | CC(c1ncc[nH]1)c1nc2ccc(C(=O)NC(CP(=O)(O)O)C(=O)O)cc2n1C (centres undefined) |
| 24 | 490 |  | COc1cccc2[nH]c(Cc3nc4ccc(C(=O)NC(CP(=O)(O)O)C(=O)O)cc4n3C)nc12 (centres undefined) |
|  | 230 | 215 | CC(c1nc2ccccc2[nH]1)c1nc2ccc(C(=O)NC(CP(=O)(O)O)C(=O)O)cc2n1C (centres undefined) |
| 91 | 660 |  | Cn1c(C(F)c2nc3c(F)cc(F)cc3[nH]2)nc2ccc(C(=O)NC(CP(=O)(O)O)C(=O)O)cc21 (centres undefined) |
